Test results as given in PMC7893792 (ACS Omega, 2021).
Values belong to the molecule of their own block, whether it stands above or below them.

Legend:
hOAT1 [1] = molecular target: T1, hOAT1 (Homo sapiens, UniProt Q4U2R8); settings: cited from earlier work
T1 sequence (Q4U2R8 1-563): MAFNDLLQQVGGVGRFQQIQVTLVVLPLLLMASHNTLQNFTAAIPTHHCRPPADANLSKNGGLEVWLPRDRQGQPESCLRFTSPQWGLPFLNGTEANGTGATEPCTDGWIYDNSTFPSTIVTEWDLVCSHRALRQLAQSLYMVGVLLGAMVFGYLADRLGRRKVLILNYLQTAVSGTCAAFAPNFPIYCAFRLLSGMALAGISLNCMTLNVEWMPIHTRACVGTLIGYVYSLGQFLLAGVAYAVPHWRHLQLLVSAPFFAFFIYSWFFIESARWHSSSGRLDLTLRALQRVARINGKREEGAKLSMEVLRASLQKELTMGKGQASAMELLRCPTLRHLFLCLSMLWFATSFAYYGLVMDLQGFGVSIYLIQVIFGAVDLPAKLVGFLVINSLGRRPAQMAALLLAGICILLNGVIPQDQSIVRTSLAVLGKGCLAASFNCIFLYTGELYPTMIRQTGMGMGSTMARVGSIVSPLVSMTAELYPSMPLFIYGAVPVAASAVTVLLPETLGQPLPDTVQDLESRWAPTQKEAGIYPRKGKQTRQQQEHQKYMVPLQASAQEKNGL

hOAT1 [2] = molecular target: T1, hOAT1; experiment: 6-CF uptake by hOAT1-expressing HEK293 cells; format: cell-based
hOAT3 [3] = molecular target: T2, hOAT3 (Homo sapiens, UniProt Q8TCC7); experiment: 6-CF uptake by hOAT3-expressing HEK293 cells; format: cell-based; settings: for inhibition at 100 µM: HEK293, pH 7.4, read-out: Inhibition of hOAT3-mediated 6-CF uptake
T2 sequence (Q8TCC7 1-542): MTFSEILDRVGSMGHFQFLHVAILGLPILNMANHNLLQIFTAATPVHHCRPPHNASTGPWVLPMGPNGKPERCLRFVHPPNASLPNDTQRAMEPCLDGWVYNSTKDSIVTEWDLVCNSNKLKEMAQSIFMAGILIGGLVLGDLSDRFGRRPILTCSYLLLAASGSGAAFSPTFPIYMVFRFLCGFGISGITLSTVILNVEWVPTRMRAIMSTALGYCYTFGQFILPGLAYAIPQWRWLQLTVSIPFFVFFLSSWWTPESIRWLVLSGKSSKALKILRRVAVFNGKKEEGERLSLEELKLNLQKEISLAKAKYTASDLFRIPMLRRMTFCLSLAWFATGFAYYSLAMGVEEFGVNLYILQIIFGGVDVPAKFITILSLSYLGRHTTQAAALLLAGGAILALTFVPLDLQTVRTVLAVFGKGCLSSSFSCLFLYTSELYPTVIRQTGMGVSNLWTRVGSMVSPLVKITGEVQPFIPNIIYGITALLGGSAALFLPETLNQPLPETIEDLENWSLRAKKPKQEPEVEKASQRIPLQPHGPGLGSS
How it was run: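 After 10 min preincubation at 37 °C in Waymouth buffer pH 7.4, cells took up 1 μM 6-CF with test compound for 2 min, then ice-cold PBS wash, 1% SDS lysis, fluorescence. Vector uptake subtracted. Inhibition type: 6-CF 1–100 μM ± 0.1 mM test compound, Eadie–Hofstee plot; mean ± SE, n = 3–4.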

rOat1 = molecular target: T3, rOat1 (Rattus norvegicus, UniProt O35956); experiment: 6-CF uptake by rOat1-expressing HEK293 cells; format: cell-based
T3 sequence (O35956 1-551): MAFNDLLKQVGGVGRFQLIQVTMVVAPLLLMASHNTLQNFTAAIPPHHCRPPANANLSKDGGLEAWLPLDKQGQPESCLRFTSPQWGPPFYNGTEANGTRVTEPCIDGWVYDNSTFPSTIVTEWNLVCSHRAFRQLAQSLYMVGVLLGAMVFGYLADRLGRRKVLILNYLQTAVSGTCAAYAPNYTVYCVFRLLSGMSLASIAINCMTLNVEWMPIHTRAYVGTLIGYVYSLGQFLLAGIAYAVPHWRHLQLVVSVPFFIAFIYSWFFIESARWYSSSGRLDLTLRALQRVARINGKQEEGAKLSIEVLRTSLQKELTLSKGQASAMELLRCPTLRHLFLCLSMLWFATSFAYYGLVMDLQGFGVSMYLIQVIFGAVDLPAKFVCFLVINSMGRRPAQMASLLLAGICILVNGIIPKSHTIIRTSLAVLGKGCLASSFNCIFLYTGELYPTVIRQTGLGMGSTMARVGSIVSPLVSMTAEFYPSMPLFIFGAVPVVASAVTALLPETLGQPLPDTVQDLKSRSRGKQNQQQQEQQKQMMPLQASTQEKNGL

rOat3 = molecular target: T4, rOat3 (Rattus norvegicus, UniProt Q9R1U7); experiment: 6-CF uptake by rOat3-expressing HEK293 cells; format: cell-based; settings: for inhibition at 100 µM: HEK293, pH 7.4, read-out: Inhibition of rOat3-mediated 6-CF uptake
T4 sequence (Q9R1U7 1-536): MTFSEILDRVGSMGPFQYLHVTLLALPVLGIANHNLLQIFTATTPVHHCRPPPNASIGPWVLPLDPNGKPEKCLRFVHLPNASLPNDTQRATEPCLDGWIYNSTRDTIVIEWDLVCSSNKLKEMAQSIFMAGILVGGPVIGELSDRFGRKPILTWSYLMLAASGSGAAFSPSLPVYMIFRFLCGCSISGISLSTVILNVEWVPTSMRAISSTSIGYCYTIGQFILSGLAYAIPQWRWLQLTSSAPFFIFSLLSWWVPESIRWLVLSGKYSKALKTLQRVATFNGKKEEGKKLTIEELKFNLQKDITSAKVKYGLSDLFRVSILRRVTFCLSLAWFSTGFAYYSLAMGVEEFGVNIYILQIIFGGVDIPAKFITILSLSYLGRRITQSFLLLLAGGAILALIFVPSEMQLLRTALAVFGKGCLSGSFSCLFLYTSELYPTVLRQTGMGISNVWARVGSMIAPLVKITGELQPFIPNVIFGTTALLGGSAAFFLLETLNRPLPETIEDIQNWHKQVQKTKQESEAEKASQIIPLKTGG

renal Oats = experiment: Plasma concentration and urinary excretion of 6-CF in rats; format: in vivo; settings: rat; for Decrease of the renal clearance (CLr) of 6-CF: vs control, probenecid 100 mg/kg, EGCG 60 mg/kg, 2% D-malate
How it was run: (§1)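 Male Wistar/ST rats (7 weeks) were anesthetized with ethyl carbamate/α-chloralose, with femoral artery, vein and bladder catheters. 5% mannitol iv bolus 2.5 mL/kg, then 0.03 mL/min infusion. After 20 min, 6-CF 1 mg/kg iv bolus ± test compound 60 mg/kg, saline vehicle. Plasma sampled 1–60 min, urine 0–60 min; fluorescence read-out. AUC0–60 by trapezoidal rule; CLr = 60-min urinary amount/AUC0–60; mean ± SD, 6–8 rats.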

Renal parameters = format: in vivo; settings: rat; for BUN / Ccr: iv probenecid 100 mg/kg, EGCG 60 mg/kg or 2% D-malate; for Change in blood urea nitrogen (BUN) / Change in creatinine clearance (Ccr): vs control, Dunnett's test
How it was run: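 Anesthetized, catheterized male Wistar/ST rats on iv 5% mannitol (2.5 mL/kg bolus, 0.03 mL/min infusion; ± 2% D-malate) received 6-CF 1 mg/kg iv alone or with reference inhibitor 100 mg/kg or test compound 60 mg/kg. BUN measured with a colorimetric urea kit; plasma and urine creatinine by kit. Ccr = urinary creatinine excretion rate ÷ plasma creatinine. One-way ANOVA, Dunnett's test vs control.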

mouse Oat3 = settings: cited from earlier work
[4] = Plasma concentration and urinary excretion of 6-CF in rats; format: in vivo; settings: male, Wistar/ST, rat, iv, 1 mg/kg
How it was run: as §1

hOAT1 [5] = molecular target: T1, hOAT1; settings: cited from earlier work; remark: listed apart in the source
hOAT3 [6] = molecular target: T2, hOAT3; settings: cited from earlier work
[7] = substrate: O=C(O)c1ccc(C(=O)O)c(-c2c3ccc(=O)cc-3oc3cc(O)ccc23)c1; experiment: 6-CF uptake by rOat1-expressing HEK293 cells; format: cell-based, rat; settings: other: HEK293-rOat1, 2 min, 37 °C, pH 7.4, 1-100 μM 6-CF
[8] = EGCG 60 mg/kg iv with 6-CF 1 mg/kg
[9] = compound 100 μM, 6-CF 1 μM, 2 min, 37 °C, pH 7.4

Molecule: O.Oc1cc(O)c2c(c1)O[C@H](c1ccc(O)c(O)c1)[C@@H](O)C2 [catechin]
- Interaction with hOAT1 (hOAT1 [1]): did not interact

Molecule: Oc1cc(O)c2c(c1)O[C@H](c1ccc(O)c(O)c1)[C@H](O)C2 [epicatechin]
- Interaction with hOAT1 (hOAT1 [1]): did not interact
- Inhibition of mouse Oat3 (mouse Oat3): inhibit

Molecule: O=C(O[C@@H]1Cc2c(O)cc(O)cc2O[C@@H]1c1ccc(O)c(O)c1)c1cc(O)c(O)c(O)c1 [epicatechin gallate]
- Inhibition of mouse Oat3 (mouse Oat3): inhibit

Molecule: O=C(O)C[C@@H](O)C(=O)O [D-malate]
- Decrease of the renal clearance (CLr) of 6-CF (renal Oats): ~4 fold
- BUN (Renal parameters): 11.4 ± 1.1 mg/dL
- Ccr (Renal parameters): 2.92 ± 0.66 mL/min/kg
- Change in blood urea nitrogen (BUN) (Renal parameters): no significant change
- Change in creatinine clearance (Ccr) (Renal parameters): no significant change

B1: rOat1 (Rattus norvegicus) (protein)
chain: MAFNDLLKQVGGVGRFQLIQVTMVVAPLLLMASHNTLQNFTAAIPPHHCRPPANANLSKDGGLEAWLPLDKQGQPESCLRFTSPQWGPPFYNGTEANGTRVTEPCIDGWVYDNSTFPSTIVTEWNLVCSHRAFRQLAQSLYMVGVLLGAMVFGYLADRLGRRKVLILNYLQTAVSGTCAAYAPNYTVYCVFRLLSGMSLASIAINCMTLNVEWMPIHTRAYVGTLIGYVYSLGQFLLAGIAYAVPHWRHLQLVVSVPFFIAFIYSWFFIESARWYSSSGRLDLTLRALQRVARINGKQEEGAKLSIEVLRTSLQKELTLSKGQASAMELLRCPTLRHLFLCLSMLWFATSFAYYGLVMDLQGFGVSMYLIQVIFGAVDLPAKFVCFLVINSMGRRPAQMASLLLAGICILVNGIIPKSHTIIRTSLAVLGKGCLASSFNCIFLYTGELYPTVIRQTGLGMGSTMARVGSIVSPLVSMTAEFYPSMPLFIFGAVPVVASAVTALLPETLGQPLPDTVQDLKSRSRGKQNQQQQEQQKQMMPLQASTQEKNGL
- Km [7]: 6.68 ± 0.62 µM

More lines, main results first:

- Type of inhibition (hOAT1 [2]; hOAT1, Eadie-Hofstee plot): mixed-type inhibition
- Type of inhibition (hOAT3 [3]; hOAT3, Eadie-Hofstee plot): competitive inhibition
- Type of inhibition (rOat1; rOat1, Eadie-Hofstee plot): competitive inhibition
- Type of inhibition (rOat3; rOat3, Eadie-Hofstee plot): competitive inhibition
- BUN (Renal parameters): 11.9 ± 1.3 mg/dL
- Ccr (Renal parameters): 2.58 ± 0.82 mL/min/kg
- Change in blood urea nitrogen (BUN) (Renal parameters): no significant change
- Change in creatinine clearance (Ccr) (Renal parameters): no significant change
Molecule: O=C(O[C@@H]1Cc2c(O)cc(O)cc2O[C@@H]1c1cc(O)c(O)c(O)c1)c1cc(O)c(O)c(O)c1 [EGCG, (−)-epigallocatechin-3-gallate]
- Increase of 6-CF AUC0–60 (renal Oats; [8]): ~2.2 fold
- Increase of the plasma concentration of 6-CF at 60 min (renal Oats; [8]): ~8 fold
- Decrease of the renal clearance (CLr) of 6-CF (renal Oats): ~2.6 fold

- Inhibitory effect, OAT1 compared with OAT3 (human) (hOAT1 [2]; 100 μM, hOAT1 vs hOAT3 plot): higher for OAT1 than those for OAT3
- Inhibitory effect, OAT1 compared with OAT3 (rat) (rOat1; 100 μM, rOat1 vs rOat3 plot): higher for OAT1 than those for OAT3
Molecule: Nc1ncnc2c1ncn2CCOCP(=O)(O)O [adefovir]

- Inhibition of hOAT1-mediated 6-CF uptake (hOAT1 [2]; [9]): no effects
- Inhibition of hOAT3-mediated 6-CF uptake (hOAT3 [3]; [9]): no effects
- Inhibition of rOat1-mediated 6-CF uptake (rOat1; [9]): no effects
- Inhibition of rOat3-mediated 6-CF uptake (rOat3; [9]): no effects
Molecule: CC[N+](CC)(CC)CC [TEA, tetraethylammonium]

- inhibition at 100 µM (hOAT3 [3]): > 80%
- inhibition at 100 µM (rOat3): > 80%
- BUN (Renal parameters): 12.6 ± 0.7 mg/dL
- Ccr (Renal parameters): 2.51 ± 0.78 mL/min/kg
- Change in blood urea nitrogen (BUN) (Renal parameters): no significant change
- Change in creatinine clearance (Ccr) (Renal parameters): no significant change
Molecule: CCCN(CCC)S(=O)(=O)c1ccc(C(=O)O)cc1 [probenecid]
- Decrease of the renal clearance (CLr) of 6-CF (renal Oats): ~6 fold

- Vmax of 6-CF uptake (rOat1; HEK293-rOat1, 2 min, 37 °C, pH 7.4): 131 ± 3 pmol/mg/2 min
- Vmax of 6-CF uptake (rOat3; HEK293-rOat3, 2 min, 37 °C, pH 7.4): 35.3 ± 1.3 pmol/mg/2 min
- CL renal ([4]; plasma and urine): 18.3 ± 6.8 mL/min/kg
- AUC(0-t) ([4]; plasma): 573 ng·h/mL
Molecule: O=C(O)c1ccc(C(=O)O)c(-c2c3ccc(=O)cc-3oc3cc(O)ccc23)c1 [6-CF, 6-carboxyfluorescein]
- Vmax of 6-CF transport (hOAT1 [5]): 125.1 ± 1.6 pmol/mg/2 min
- Km (hOAT1 [5]; read-out: Km of 6-CF transport): 6.94 ± 0.33 µM
- Vmax of 6-CF transport (hOAT3 [6]): 70.0 ± 3.2 pmol/mg/2 min
- Km (hOAT3 [6]; read-out: Km of 6-CF transport): 38.4 ± 4.2 µM

- inhibition at 100 µM (hOAT3 [3]): > 80%
- inhibition at 100 µM (rOat3): > 80%
Molecule: CCCCC[C@H](O)/C=C/[C@H]1[C@H](O)CC(=O)[C@@H]1C/C=C\CCCC(=O)O [prostaglandin E2]
